Measurements as given in publication PMC8829947 (ACS Omega, 2022).

Assays:
[1] = Zn2+ affinity by competition with colorimetric PAR assay; assay type: binding; conditions: for Kd: read-out: Kd,Zn2, PAR 100 μM, ZnSO4 10 μM, pH 7.5, 3 h at 25 °C
In short: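 The test compound was titrated into Chelex-100-treated 20 mM HEPES, 100 mM NaCl, pH 7.5, containing PAR 100 μM and ZnSO4 10 μM, then incubated 3 h at 25 °C. Zn2+ displacement from PAR was read as the fall in absorbance at 492 nm. Kd was estimated from the known PAR stability constant at pH 7.4.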

[2] = molecular target: NDM-1 (Klebsiella pneumoniae, UniProt C7C422); test: In vitro enzyme inhibition assay, purified recombinant NDM-1; assay type: biochemical
Sequence of NDM-1 (C7C422 29-270, looked up, species assumed): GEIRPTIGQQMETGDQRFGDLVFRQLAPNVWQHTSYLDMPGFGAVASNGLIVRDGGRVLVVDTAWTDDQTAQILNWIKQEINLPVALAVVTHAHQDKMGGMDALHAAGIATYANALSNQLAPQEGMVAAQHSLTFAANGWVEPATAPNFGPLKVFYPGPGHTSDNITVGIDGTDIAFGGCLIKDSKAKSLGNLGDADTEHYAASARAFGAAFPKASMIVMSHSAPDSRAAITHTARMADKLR
In short: (§1)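 Purified recombinant enzyme at 4 nM was preincubated 5–10 min at RT with varying inhibitor concentrations. Buffer was 50 mM HEPES pH 7.5, 0.2% DMSO, 1% PEG 4000, with either 10 μM ZnSO4 or no zinc (Chelex-100-treated, 2 h, filtered). Reactions were started with nitrocefin (30 μM final, A490) or meropenem (50 μM final, A300) and followed 60 s. IC50 came from the linear portion of progress curves. Duplicates.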

[3] = test system: E. coli expressing blaNDM-1; test: Meropenem rescue concentration, antimicrobial susceptibility test; assay type: cell-based, Escherichia coli; conditions: for RC in MHB, NDM-1: rescue concentration at meropenem 2 μg/mL
In short: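 Checkerboard broth microdilution in Mueller–Hinton broth against E. coli carrying the plasmid-borne MBL gene. Meropenem used five 2-fold dilutions and the test compound six 2-fold dilutions, within 0.5–64 μg/mL; the test compound was dissolved in water or 50% methanol. Inoculum was adjusted to OD625 0.08–0.10, then diluted 200-fold. Incubation was 20 h static at 37 °C, read at OD600. RC is the compound concentration restoring susceptibility at meropenem 2 μg/mL. ≥2 replicates.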

[4] = molecular target: VIM-2 (Escherichia coli, UniProt Q5U7L7); test: In vitro enzyme inhibition assay, purified recombinant VIM-2; assay type: biochemical
In short: as §1

[5] = molecular target: IMP-7; test: In vitro enzyme inhibition assay, purified recombinant IMP-7; assay type: biochemical; conditions: read-out: IC50 IMP-7 - Zn; Zn2+-depleted (Chelex-100-treated) buffer
In short: as §1

[6] = test system: K. pneumoniae ATCC 33495::pGDP2 (NDM-1); test: Meropenem rescue and MIC, antimicrobial susceptibility test; assay type: cell-based, Klebsiella pneumoniae; conditions: rescue concentration at meropenem 2 μg/mL, MHB
[7] = test system: A. baumannii ATCC 17978::pROTO2 (NDM-1); test: as above; assay type: cell-based, Acinetobacter baumannii; conditions: rescue concentration at meropenem 2 μg/mL
[8] = test system: E. coli BW25113 (WT); test: Cell penetration / intracellular accumulation assay; assay type: cell-based, Escherichia coli; conditions: 50 μM, wild-type E. coli
In short: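 E. coli BW25113 (wild type) cells were incubated with the test compound at 50 μM (reference chelator at 50 or 100 μM) for 10 min at 37 °C. Cells were spun through ice-cold silicone oil (12,000g, 2 min), resuspended in water and lysed by three freeze–thaw cycles. The debris pellet was extracted with MeOH. Pooled extracts were quantified by UPLC–Q-TOF targeted MS/MS against a calibration curve. Biological and technical triplicates.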

[9] = IC50 NDM-1 + Zn, Zn2+-supplemented (10 μM) buffer
[10] = IC50 NDM-1 - Zn, Zn2+-depleted (Chelex-100-treated) buffer

Row | Compound | Kd [1] [µM] | IC50 [2, 9] [µM] | IC50 [2, 10] [µM] | RC in MHB, NDM-1 [3] [µg/mL] | IC50 [4] [µM] | IC50 [5] [µM] | RC in MHB, K. pneumoniae ATCC 33495::pGDP2 (NDM-1) [6] [μg/mL] | RC in MHB, A. baumannii ATCC 17978::pROTO2 (NDM-1) [7] | intracellular accumulation increase relative to AMA [8] [fold] | rescue concentration (RC), biological activity ([3]; meropenem 2 μg/mL, resistant E. coli, MBL not given) [μg/mL] | Zn2+ affinity (in words) ([1]; outside the detection range of the assay, estimated)
1 | N[C@@H](CN[C@@H](CN[C@@H](CC(=O)O)C(=O)O)CSc1ccccc1)C(=O)O [Compound 9, ((S)-2-(((S)-2-Amino-2-carboxyethyl)amino)-3-(phenylthio)propyl)-L-aspartic Acid] | 0.0023 ± 0.0019 | 58 ± 5 | > 500 | >64 | – | – | – | – | – | – | –
2 | N[C@@H](CN[C@@H](CN[C@@H](CC(=O)O)C(=O)O)C(=O)O)CSCCO [Compound 8, ((S)-2-(((S)-2-Amino-3-((2-hydroxyethyl)thio)propyl)amino)-2-carboxyethyl)-L-aspartic Acid] | 0.06 ± 0.013 | > 250 | > 500 | 64 | – | – | – | – | – | – | –
3 | NCC(=O)N[C@@H](CN[C@@H](CN[C@@H](CC(=O)O)C(=O)O)C(=O)O)C(=O)O [Compound 1, ((S)-2-(((S)-2-(2-Aminoacetamido)-2-carboxyethyl)amino)-2-carboxyethyl)-L-aspartic Acid] | 0.0199 ± 0.0032 | > 100 | > 500 | >64 | – | – | – | – | – | – | –
4 | N[C@@H](CN[C@@H](CN[C@@H](CC(=O)O)C(=O)O)C(=O)O)CSc1ccc(O)cc1 [Compound 6, ((S)-2-(((S)-2-Amino-3-((4-hydroxyphenyl)thio)propyl)amino)-2-carboxyethyl)-L-aspartic Acid] | 0.0078 ± 0.0034 | 54 ± 4.1 | > 500 | 8 | 183 ± 10 | > 500 | 16 | 8 μg/mL | 4.5 | – | –
5 | CCCSC[C@@H](N)CN[C@@H](CN[C@@H](CC(=O)O)C(=O)O)C(=O)O [Compound 7, ((S)-2-(((S)-2-Amino-3-(propylthio)propyl)amino)-2-carboxyethyl)-L-aspartic Acid] | 0.109 ± 0.04 | 29.2 ± 1 | > 500 | >64 | – | – | – | – | – | – | –
6 | N[C@@H](CN[C@@H](CN[C@@H](Cc1cccs1)C(=O)O)C(=O)O)C(=O)O [Compound 23, (S)-2-Amino-3-(((S)-1-carboxy-2-(((S)-1-carboxy-2-(thiophen-2-yl)ethyl)amino)ethyl)amino)propanoic Acid] | 0.0042 ± 0.0025 | 42.2 ± 4.1 | 9.7 ± 1.7 | 64 | – | – | – | – | – | > 8 | –
7 | N=C(N)NCCC[C@H](NC[C@H](NC[C@H](N)C(=O)O)C(=O)O)C(=O)O [Compound 17, ((S)-2-(((S)-2-Amino-2-carboxyethyl)amino)-2-carboxyethyl)-L-arginine] | 0.024 ± 0.006 | > 100 | > 1000 | >64 | – | – | – | – | – | – | –
8 | N[C@@H](CN[C@@H](CN[C@@H](Cc1ccc(O)cc1)C(=O)O)C(=O)O)C(=O)O [Compound 20, (S)-2-Amino-3-(((S)-1-carboxy-2-(((S)-1-carboxy-2-(4-hydroxyphenyl)ethyl)amino)ethyl)amino)propanoic Acid] | 0.00064 ± 0.00017 | 38 ± 1.8 | 172 ± 1.5 | 16 | – | – | 64 | 32 μg/mL | – | – | –
9 | N[C@@H](CN[C@@H](CN[C@@H](Cc1ccc(OP(=O)(O)O)cc1)C(=O)O)C(=O)O)C(=O)O (mixture of isomers) [Compound 21, (S)-2-Amino-3-(((S)-1-carboxy-2-(((S)-1-carboxy-2-(4-(phosphonooxy)phenyl)ethyl)amino)ethyl)amino)propanoic Acid] | 0.0108 ± 0.0081 | 54 ± 5.6 | 25.1 ± 8.3 | 64 | – | – | – | – | – | – | –
10 | CN[C@@H](CN[C@@H](CN[C@@H](CC(=O)O)C(=O)O)C(=O)O)C(=O)O [Compound 3, ((S)-2-Carboxy-2-(((S)-2-carboxy-2-(methylamino)ethyl)amino) Ethyl)-L-aspartic Acid] | 0.0087 ± 0.0009 | 95.3 ± 3 | > 500 | – | – | – | – | – | – | – | –
11 | N[C@@H](CN[C@@H](CN[C@@H](Cc1c[nH]cn1)C(=O)O)C(=O)O)C(=O)O [Compound 10, (S)-2-Amino-3-(((S)-1-carboxy-2-(((S)-1-carboxy-2-(1H-imidazol-4-yl)ethyl)amino)ethyl)amino)propanoic Acid] | – | 21.7 ± 3.9 | 173 ± 3.9 | 8 | 136 ± 5 | > 500 | 8 | 4–8 μg/mL | – | – | subpicomolar or lower
12 | N[C@@H](CN[C@@H](CNC(CS)C(=O)O)C(=O)O)C(=O)O (stereo in doubt) [Compound 12, (S)-2-Amino-3-(((S)-1-carboxy-2-(((R)-1-carboxy-2-mercaptoethyl)amino)ethyl)amino)propanoic Acid] | 0.0044 ± 0.0018 | 404 ± 18.2 | 5.8 ± 0.5 | 32 | – | – | – | – | – | – | –
13 | N[C@@H](CN[C@@H](CNC(CS)C(=O)O)C(=O)O)C(=O)O (stereo in doubt) [Compound 11, (S)-2-Amino-3-(((S)-1-carboxy-2-(((S)-1-carboxy-2-mercaptoethyl)amino)ethyl)amino)propanoic Acid] | 0.0002 ± 5e-05 | 15.6 ± 0.2 | 21.5 ± 0.8 | 32 | 22 ± 1 | 328 ± 15 | – | – | – | – | –
14 | NC(Cc1ccc(O)cc1)C(=O)N[C@@H](CN[C@@H](CN[C@@H](CC(=O)O)C(=O)O)C(=O)O)C(=O)O (stereo in doubt) [Compound 2, ((S)-2-(((S)-2-((R)-2-Amino-3-(4-hydroxyphenyl)propanamido)-2-carboxyethyl)amino)-2-carboxyethyl)-L-aspartic Acid] | 0.0014 ± 0.00056 | > 100 | > 500 | >64 | – | – | – | – | – | – | –
15 | Cc1ccc(SC[C@@H](N)CN[C@@H](CN[C@@H](CC(=O)O)C(=O)O)C(=O)O)cc1 [Compound 5, ((S)-2-(((S)-2-Amino-3-(P-tolylthio)propyl)amino)-2-carboxyethyl)-L-aspartic Acid] | 0.0014 ± 0.00056 | 104 ± 2 | 97.2 ± 34.2 | 32 | – | – | – | – | – | – | –
16 | NC(=O)C[C@H](NC[C@H](NC[C@H](N)C(=O)O)C(=O)O)C(=O)O [Compound 16, ((S)-2-(((S)-2-Amino-2-carboxyethyl)amino)-2-carboxyethyl)-L-asparagine] | 0.001 ± 0.0001 | 18.3 ± 0.7 | > 1000 | 16 | – | – | 32 | 16 μg/mL | – | – | –
17 | N[C@@H](CN[C@@H](CN[C@H](C(=O)O)c1ccc(O)cc1)C(=O)O)C(=O)O [Compound 22, (S)-2-Amino-3-(((S)-1-carboxy-2-(((S)-carboxy(4-hydroxyphenyl)methyl)amino)ethyl)amino)propanoic Acid] | 0.0095 ± 0.0065 | 283 ± 27.4 | 23 ± 3.6 | >64 | – | – | – | – | – | – | –
18 | N[C@@H](CN[C@@H](CN[C@@H](CO)C(=O)O)C(=O)O)C(=O)O [Compound 19, (S)-2-Amino-3-(((S)-1-carboxy-2-(((S)-1-carboxy-2-hydroxyethyl)amino)ethyl)amino)propanoic Acid] | 0.0045 ± 0.00175 | 80 ± 0.7 | > 1000 | 32 | – | – | – | – | – | – | –
19 | N[C@@H](CN[C@@H](CN[C@@H](CCS)C(=O)O)C(=O)O)C(=O)O [Compound 13, ((S)-2-(((S)-2-Amino-2-carboxyethyl)amino)-2-carboxyethyl)-L-homocysteine] | – | > 100 | > 1000 | 64 | – | – | – | – | – | – | –
20 | CC(C)(S)C(NC[C@H](NC[C@H](N)C(=O)O)C(=O)O)C(=O)O (stereo in doubt) [Compound 14, (R)-2-(((S)-2-(((S)-2-Amino-2-carboxyethyl)amino)-2-carboxyethyl)amino)-3-mercapto-3-methylbutanoic Acid] | 0.0026 ± 0.0004 | 112 ± 4.8 | 185 ± 7.8 | 32 | 246 ± 17 | > 500 | – | – | – | – | –
